Results: publication PMC3924180 (Analytical chemistry, 2013)

Tests used:
[1] = test system: protein tyrosine phosphatase (PTP); test: Single cell phosphatase activity assay; type: cell-based, human; conditions: BEAS-2B cells pretreated with the inhibitor; abstract
Procedure, shortened: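 BEAS-2B cells grown in KGM on glass-coverslip chambers, kept at 37 °C under warm ECB (HEPES buffer, pH 7.4). Microinjected with fluorescent phosphopeptide substrate pTS13 and laser-lysed after 60 s. Contents were electrokinetically loaded and separated by CE-LIF in borate/SDS/NaCl, pH 7.4. Dephosphorylation was taken as the […] peak area over the combined pTS13 + TS13 areas. Treated and untreated cells were compared by bootstrapping (10,000 samples).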

[2] = test system: protein tyrosine phosphatase (PTP); test: Single cell phosphatase activity assay; type: cell-based, human; conditions: primary hAECs pre-incubated with the inhibitor; abstract

| Compound | inhibition relative to PTP activity in untreated controls [1] | median PTP inhibition [2] |
| --- | --- | --- |
| pervanadate | 76% | 91% |
| [Zn+2] [Zn^2+] | 69% | 88% |
| O=C1C=Cc2ccccc2C1=O [1,2-naphthoquinone] | 100% | 87% |
